Measured values pooled from the literature.
Each line is one published result; the experiments were not run side by side.

For `COc1ncccc1-c1cnn2ccc(N3CCN(C(=O)OC(C)C)CC3)nc12`, the remaining binding was 70% (Receptor-interacting serine/threonine-protein kinase 4 (RIPK4, Homo sapiens, UniProt P57078); binding, competition with immobilised ligand; 1 µM).
With `CNCCN1CCC(OCc2ccccc2)CC1` the ΔTm was 11.3 °C (Protein arginine N-methyltransferase 6 (PRMT6, Homo sapiens, UniProt Q96LA8); thermal stability, DSF; 200 µM).
The remaining signal of `Nc1ncc(-c2nc(N3CCOCC3)nc(N3CCOCC3)n2)c(C(F)F)n1` is reported as 89.3% (Androgen receptor (AR, Homo sapiens, UniProt P10275); cell-free assay, radioligand; 10 µM).
The ΔTm of `CCN(CC)CCCC[C@H](NC(=O)[C@H](CC(C)C)NC(=O)[C@H](C)NC(=O)[C@H](Cc1ccccc1)NC(=O)c1ccc(C(C)(C)C)cc1)C(=O)N[C@@H](CO)C(=O)OC` is reported as 0.7 °C (Histone acetyltransferase p300 (EP300, Homo sapiens, UniProt Q09472); thermal stability, DSF; 25 µM).
The Km of `O=C(O)C(F)(F)C(F)(F)C(F)(F)C(F)(F)C(F)(F)C(F)(F)C(F)(F)F` is reported as 9.95 µM (Solute carrier family 22 member 11 (SLC22A11, Homo sapiens, UniProt Q9NSA0); transporter uptake, substrate; pH 6.8).
`Cn1cc(-c2cc(F)cc(N3CCn4c(cc5c4CCCC5)C3=O)c2CO)cc(Nc2ccc(N3CCN(C4COC4)CC3)cn2)c1=O` gave an inhibition of 4% (Tyrosine-protein kinase ABL1 (ABL1, Homo sapiens, UniProt P00519, T315I); enzyme activity, inhibitor; 0.1 µM).
`Cc1nn(C)cc1-c1nc2c(N3CCN(Cc4ccc(Cl)cc4)CC3)c(Cl)cnc2[nH]1` has a remaining binding of 100% (Tyrosine-protein kinase ABL1, non-phosphorylated (ABL1, Homo sapiens, UniProt P00519, F317L); binding, competition with immobilised ligand; 1 µM).
The inhibition of `COc1ccc(S(=O)(=O)N(CC(=O)NO)CC(C)C)cc1` is reported as 43% (Neutrophil collagenase (MMP8, Homo sapiens, UniProt P22894); enzyme activity, inhibitor; 0.1 µM).
`CC[C@@H]1CN2CC[C@@]3(O)C(=Nc4cccc(C)c43)[C@@H]2C[C@@H]1/C(=C\OC)C(=O)OC` has an Emax of over 100% (Delta-type opioid receptor (OPRD1, Homo sapiens, UniProt P41143); β-arrestin recruitment, agonist).
For `C#Cc1n[nH]c2c(-c3cn(C(C)c4ccccn4)c(=O)[nH]c3=O)cc(F)cc12` (stereo not shown), the inhibition was -0.9% (Insulin-like growth factor 1 receptor (IGF1R, Homo sapiens, UniProt P08069); enzyme activity, inhibitor; 1 µM).
